Primed or numbered codes have the meaning given here. Ends that are not written are not given here. FITC′ = fluorescein isothiocyanate label
How the values were obtained:
[1] = test system: flow cell-grown P. aeruginosa PAO1 biofilms; assay: Peptide labeling of flow-grown biofilms by CLSM; type: cell-based, Pseudomonas aeruginosa; conditions: 24 h flow cell biofilms; for Biofilm labeling (CLSM): 2 μM peptide in PBS, 1 h, room temperature; for Labeling pattern / localization within biofilms (CLSM): 2 μM peptide, single slice at mid-height
[2] = test system: planktonic P. aeruginosa cells (PAO1, TdTomato); assay: Probe binding to planktonic cells by flow cytometry; type: cell-based, Pseudomonas aeruginosa; conditions: 10, 5 or 1 μM, 30 min, room temperature, Fig. S2
How it was run: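 PAO1 with constitutive TdTomato plasmid was diluted 1:100 in LB without NaCl and grown 3 h at 37°C, 200 rpm, to mid-log. Cells were pelleted, resuspended in PBS at 10⁸ CFU/mL, labelled with FITC-peptide, washed, and fixed in 4% PFA for 20 min. 10,000 events per sample, gated on FSC/SSC and excluding low-TdTomato events. FITC MFI was normalised to autofluorescence. Two biological replicates, mean ± standard deviation.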

[3] = test system: Human A549 type II alveolar epithelial cells; assay: Epithelial cell infection model, CLSM colocalization with epithelial cells; type: cell-based; conditions: uninfected A549 cells, Fig. S8
How it was run: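 A549 cells seeded at 20,000/well in RPMI 1640 with 10% FBS and 100 U pen/strep for 3 days to ~70% confluency, then prelabelled with 1 μM cell tracker blue for 20 min at 37°C. Washed twice in warm PBS, stained with 2 μM FITC-labelled peptide for 1 h at 37°C, washed twice, fixed in 4% paraformaldehyde for 30 min. CLSM with 60x oil objective.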

[4] = test system: human primary neutrophils infected or not with PAO1-GFP+; assay: Human primary neutrophil infection model, imaging flow cytometry; type: cell-based
[5] = test system: P. aeruginosa aggregates (PAO1-mCherry) on A549 cells; assay: Epithelial cell infection model, CLSM colocalization with bacteria; type: cell-based, Pseudomonas aeruginosa; conditions: Cy5-labeled probes, Fig. S5
[6] = test system: P. aeruginosa (strain PAO1); assay: Bacterial growth inhibition; type: cell-based, Pseudomonas aeruginosa; conditions: Fig. S3
How it was run: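 PAO1 grown from overnight culture (diluted 1:100 in LB without NaCl) at 37°C, 5% CO₂, 200 rpm to mid-log (OD₆₀₀ 0.5), pelleted, resuspended in Mueller-Hinton broth to OD₆₀₀ 0.1 (~10⁷ CFU/mL). Serially diluted FITC-labelled peptide added in triplicate; gentamycin 10 μg/mL positive control, PBS mock. OD₆₀₀ read every 30 min for 16 h at 37°C, 5% CO₂. Background-corrected mean OD normalised to PBS wells, as percentage.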

[7] = test system: P. aeruginosa-infected wounds; assay: In vivo optical imaging in mouse infected wound model; parameters: species or system female BALB/c athymic nude mice; conditions: 6 h post probe injection, p<0.0035, Fig. S7
How it was run: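 Wounded mice (6 mm dorsal biopsies, 48 h recovery) had wounds inoculated with ~10⁷ cells of a 50:50 lux-tagged/TdTomato PAO1 mix or PBS. Cy5-labelled peptide probe (60 nmoles, tail vein) or PBS was injected 24 h later; groups n=4, 3, 2. Isoflurane-anaesthetised mice were imaged at 3, 6 and 18 h. Bioluminescence integration was 2 s; fluorescence excitation was 640 nm. ROI wound Cy5 was normalised to surrounding non-wound tissue.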

[8] = test system: P. aeruginosa-infected wounds; assay: Ex vivo CLSM of sectioned wound tissue; type: in vivo, female BALB/c athymic nude mice; conditions: harvested after 18 h imaging
How it was run: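 Two 6 mm full-thickness dorsal wounds per mouse, occlusive dressing, 48 h recovery. Wounds were then inoculated with 60 μL containing ~10⁷ cells of a 50:50 mix of lux-tagged and TdTomato PAO1, or mock-treated with PBS. Cy5-labelled peptide probe, 60 nmoles, was given by tail vein 24 h later. After the 18 h imaging point, mice were CO₂-euthanised. Wounds were DAPI-stained (1 μg/mL, 10 min), fixed in 4% PFA for 24 h, OCT cryosectioned and imaged by CLSM.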

Substance | Biofilm labeling (CLSM) [1] | Labeling pattern / localization within biofilms (CLSM) [1] | Labeling of planktonic P. aeruginosa cells (FITC MFI, flow cytometry) [2] | Targeting of epithelial cells in the absence of infection [3] | other results
^aFITC-LLGDFFRKSKEKIGKEFKRIVQRIKDFLRNLVPRTES [LL37-FITC, reference compound] | biofilm labeling was observed | localized to the periphery of biofilms | greatest targeting of planktonic cells |  | 
^aFITC-WWKKWWKK [WK8-FITC] | biofilm labeling was observed | penetrated into biofilms | to a lesser degree than LG21-FITC and LL37-FITC | moderate targeting of these cells | 
(4Iph)(f)LPNSNHIKQGL-Cy5^b [4Iphf-HN17-Cy5] | retained similar biofilm targeting properties |  |  |  | Percentage of neutrophils that were Cy5+ ([4]; each of the four populations): greater than 87%; Colocalization between Cy5 and GFP (similarity feature) ([4]; every cell, all infected neutrophils regardless of morphology): < 0.2; Percentage of neutrophils that were Cy5+ ([4]; infected neutrophils with irregular morphology): 99.8%; Percentage of neutrophils that were Cy5+ ([4]; uninfected cells with normal morphology): 87.8%; Targeting in the epithelial cell infection model (Cy5 probes) [5]: biofilm specificity in the epithelial cell infection model; Bactericidal effects against P. aeruginosa [6]: no bactericidal effects; Cy5 signal enhancement in infected wounds vs PBS-treated wounds [7]: reached statistical significance compared to PBS-treated wounds; Cy5 fluorescence in sectioned wound tissue (CLSM) ([8]; infected wound): intense, multi-focal pockets; Cy5 fluorescence in sectioned wound tissue (CLSM) ([8]; uninfected wound): minimal Cy5 fluorescence
(4Iph)(f)LPNSNHIKQGL-FITC^b [4Iphf-HN17-FITC] | biofilm labeling was observed | penetrated into biofilms | to a lesser degree than LG21-FITC and LL37-FITC | did not target epithelial cells in the absence of infection | 
^aFITC-WWRRWWR [WR8-FITC] | biofilm labeling was observed | penetrated into biofilms | to a lesser degree than LG21-FITC and LL37-FITC | moderate targeting of these cells | 
^aFITC-LLPIVGNLLKSLLGWKRKRFG [LG21-FITC] | biofilm labeling was observed | localized to the periphery of biofilms | greatest targeting of planktonic cells | did not target epithelial cells in the absence of infection | 
^aFITC-KRNQRMARYRRGT ({FITC′}-KRNQRMARYRRGT) [UBIsc-FITC, reference compound] | failed to label biofilms |  | minimal targeting of P. aeruginosa cells |  | 
^aFITC-TGRAKRRMQYNRR [UBI29-41-FITC, reference compound] | failed to label biofilms |  | minimal targeting of P. aeruginosa cells |  | 
^aFITC-WPRRPWRR ({FITC′}-WPRRPWRR) [WR8-Pro-FITC] | complete lack of binding |  | minimal targeting of P. aeruginosa cells |  | 
